Measured values as given in ChEMBL document CHEMBL1955865, “Synthesis of novel spirooxindole derivatives by one pot multicomponent reaction and their antimicrobial activity” (2012).
Converted amounts (≈) assume the structure as drawn.

What was measured:
Proteus vulgaris [1] = test: Antibacterial activity against Proteus vulgaris MTCC 1771 at 1000 ug/disc after 24 hrs by disc diffusion assay; format: functional; details: MTCC 1771, 24 h, read-out: IZ
Outline: (§1)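 Disc diffusion on Mueller Hinton agar. Cultures (about 10^4 CFU/ml) were swabbed on and dried 10 min. Discs loaded at 1000 µg/disc were left 30 min at room temperature for diffusion, with a solvent negative control. Plates were incubated 24 h at 37 °C. Inhibition zones were measured in mm, and the experiment was done twice.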

[2] = test system: Salmonella enterica subsp. enterica serovar Paratyphi B; test: Antibacterial activity against Salmonella paratyphi B at 1000 ug/disc after 24 hrs by disc diffusion assay; format: functional; details: read-out: IZ
Outline: (§2)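 Disc diffusion on Mueller Hinton agar. Bacteria were grown 24 h at 37 °C in MHB and diluted to about 10^4 CFU/ml, swabbed onto plates and dried 10 min. Discs were loaded at 1000 μg/disc and held 30 min at room temperature for diffusion. Solvent served as negative control. After 24 h at 37 °C, inhibition zones were read in mm; run twice.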

[3] = test system: Salmonella enterica subsp. enterica serovar Paratyphi B; test: Antibacterial activity against Salmonella paratyphi B after 24 hrs by twofold serial dilution method; format: functional
Outline: (§3)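 Broth microdilution in MHB following the standard bacterial reference method. Compound was dissolved in DMSO (2%) and serially diluted two-fold from 1000 to 15.62 µg/ml in 96-well plates, with an inoculum of about 10^4 CFU/ml. Streptomycin and ciprofloxacin were positive controls. After 24 h at 37 °C, 5 µl of broth was subcultured on MHA. MIC was the lowest concentration without visible growth on agar.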

Klebsiella pneumoniae [4] = test: Antibacterial activity against Klebsiella pneumoniae MTCC 109 after 24 hrs by twofold serial dilution method; format: functional; details: MTCC 109, 24 h
Outline: (§4)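 Bacteria grown in Mueller Hinton broth for 24 h at 37 °C and diluted to about 10^4 CFU/ml. Compound in 2% DMSO was serially diluted two-fold (1000 to 15.62 µg/ml) in medium in 96-well plates and inoculated. Plates were incubated 24 h at 37 °C. 5 µl of broth was spotted onto MHA, and MIC was taken as the lowest concentration with no visible growth on agar.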

Klebsiella aerogenes [5] = test: Antibacterial activity against Enterobacter aerogenes MTCC 111 at 1000 ug/disc after 24 hrs by disc diffusion assay; format: functional; details: MTCC 111, 24 h, read-out: IZ; outline: as §1
Staphylococcus aureus [6] = test: Antibacterial activity against Staphylococcus aureus MTCC 96 at 1000 ug/disc after 24 hrs by disc diffusion assay; format: functional; details: MTCC 96, 24 h, read-out: IZ; outline: as §1
[7] = Antifungal activity against Malassezia pachydermatis at 1000 ug/disc after 48 hrs by disc diffusion assay; format: functional
Outline: (§5)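 Fungal disc diffusion with inoculum from SDA spores (filamentous) or SDB culture (yeast). Test cultures were swabbed on agar, and discs at 1000 µg/disc were left 30 min at room temperature, with a solvent negative control. Plates were incubated 48 h at 27 °C. Zone of inhibition was measured in mm, and the experiment was repeated twice.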

Klebsiella aerogenes [8] = test: Antibacterial activity against Enterobacter aerogenes MTCC 111 after 24 hrs by twofold serial dilution method; format: functional; details: MTCC 111, 24 h; outline: as §4
Proteus vulgaris [9] = test: Antibacterial activity against Proteus vulgaris MTCC 1771 after 24 hrs by twofold serial dilution method; format: functional; details: MTCC 1771, 24 h; outline: as §4
Klebsiella pneumoniae [10] = test: Antibacterial activity against Klebsiella pneumoniae MTCC 109 at 1000 ug/disc after 24 hrs by disc diffusion assay; format: functional; details: MTCC 109, 24 h, read-out: IZ; outline: as §1
[11] = Antifungal activity against Malassezia pachydermatis after 48 to 72 hrs by twofold serial dilution method; format: functional
Outline: (§6)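 Broth two-fold serial dilution, 1000 to 15.62 µg/ml, with compound dissolved in 2% DMSO, in 96-well plates. Filamentous fungal spores came from 10-day SDA slants at 28 °C, and yeast from SDB grown 48 h at 28 °C. Incubation was 48-72 h at 28 °C. MIC was the lowest concentration with no visible fungal growth.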

Micrococcus luteus [12] = test: Antibacterial activity against Micrococcus luteus at 1000 ug/disc after 24 hrs by disc diffusion assay; format: functional; details: read-out: IZ; outline: as §1
Candida albicans [13] = test: Antifungal activity against Candida albicans MTCC 227 after 48 to 72 hrs by twofold serial dilution method; format: functional; outline: as §6
Staphylococcus aureus [14] = test: Antibacterial activity against Staphylococcus aureus MTCC 96 after 24 hrs by twofold serial dilution method; format: functional; details: MTCC 96, 24 h; outline: as §4
Candida albicans [15] = test: Antifungal activity against Candida albicans MTCC 227 at 1000 ug/disc after 48 hrs by disc diffusion assay; format: functional; details: MTCC 227, 48 h, read-out: IZ; outline: as §5
Staphylococcus aureus [16] = test: Antibacterial activity against methicillin-resistant Staphylococcus aureus after 24 hrs by twofold serial dilution method; format: functional; outline: as §3
Botrytis cinerea [17] = test: Antifungal activity against Botrytis cinerea after 48 to 72 hrs by twofold serial dilution method; format: functional; outline: as §6
Salmonella typhimurium [18] = test: Antibacterial activity against Salmonella Typhimurium MTCC 1251 at 1000 ug/disc after 24 hrs by disc diffusion assay; format: functional, Salmonella enterica subsp. enterica serovar Typhimurium; details: Salmonella enterica, MTCC 1251, 24 h; read-out: IZ; outline: as §1
Salmonella typhimurium [19] = test: Antibacterial activity against Salmonella Typhimurium MTCC 1251 after 24 hrs by two-fold serial dilution method; format: functional, Salmonella enterica subsp. enterica serovar Typhimurium; details: Salmonella enterica, MTCC 1251, 24 h; outline: as §4
Micrococcus luteus [20] = test: Antibacterial activity against Micrococcus luteus after 24 hrs by twofold serial dilution method; format: functional; outline: as §4
Botrytis cinerea [21] = test: Antifungal activity against Botrytis cinerea at 1000 ug/disc after 48 hrs by disc diffusion assay; format: functional; details: read-out: IZ; outline: as §5
Staphylococcus aureus [22] = test: Antibacterial activity against methicillin-resistant Staphylococcus aureus at 1000 ug/disc after 24 hrs by disc diffusion assay; format: functional; details: read-out: IZ; outline: as §2

Compound	zone of inhibition at 1000 µg/disc (Proteus vulgaris [1]) [mm]	zone of inhibition at 1000 µg/disc [2] [mm]	MIC [3] [µg/mL]	MIC (Klebsiella pneumoniae [4]) [µg/mL]	zone of inhibition at 1000 µg/disc (Klebsiella aerogenes [5]) [mm]	zone of inhibition at 1000 µg/disc (Staphylococcus aureus [6]) [mm]	inhibition zone (IZ) [7] [mm]	MIC (Klebsiella aerogenes [8]) [µg/mL]	MIC (Proteus vulgaris [9]) [µg/mL]	zone of inhibition at 1000 µg/disc (Klebsiella pneumoniae [10]) [mm]	MIC [11] [µg/mL]	zone of inhibition at 1000 µg/disc (Micrococcus luteus [12]) [mm]	MIC (Candida albicans [13]) [µg/mL]	MIC (Staphylococcus aureus [14]) [µg/mL]	zone of inhibition at 1000 µg/disc (Candida albicans [15]) [mm]	MIC (Staphylococcus aureus [16]) [µg/mL]	MIC (Botrytis cinerea [17]) [µg/mL]	zone of inhibition at 1000 µg/disc (Salmonella typhimurium [18]) [mm]	MIC (Salmonella typhimurium [19]) [µg/mL]	MIC (Micrococcus luteus [20]) [µg/mL]	also measured
CCCCN1C(=O)C2(C3=C(CN2C)C(=O)c2ccccc2C3=O)c2ccccc21 (configuration not stated)	10	9	500 (≈ 1290 µM)	250 (≈ 647 µM)	10	17	11	500 (≈ 1290 µM)	500 (≈ 1290 µM)	13	250 (≈ 647 µM)	13	500 (≈ 1290 µM)	62.5 (≈ 162 µM)	10	500 (≈ 1290 µM)	500 (≈ 1290 µM)	15	125 (≈ 323 µM)	250 (≈ 647 µM)	zone of inhibition at 1000 µg/disc (Botrytis cinerea [21]): 9 mm; zone of inhibition at 1000 µg/disc (Staphylococcus aureus [22]): 8 mm
CN1CC2=C(C(=O)c3ccccc3C2=O)C12C(=O)Nc1ccc(I)cc12 (configuration not stated)	10	7	500 (≈ 1100 µM)	250 (≈ 548 µM)	12	16	14	250 (≈ 548 µM)	500 (≈ 1100 µM)	11	125 (≈ 274 µM)	15	250 (≈ 548 µM)	62.5 (≈ 137 µM)	11	500 (≈ 1100 µM)	250 (≈ 548 µM)	14	125 (≈ 274 µM)	15.6 (≈ 34.2 µM)	zone of inhibition at 1000 µg/disc (Botrytis cinerea [21]): 12 mm; zone of inhibition at 1000 µg/disc (Staphylococcus aureus [22]): 8 mm
CN1CC2=C(C(=O)c3ccccc3C2=O)C12C(=O)Nc1ccccc12 (configuration not stated)	11	10	250 (≈ 757 µM)	125 (≈ 378 µM)	10	15	11	250 (≈ 757 µM)	250 (≈ 757 µM)	13	250 (≈ 757 µM)	13	125 (≈ 378 µM)	62.5 (≈ 189 µM)	10	250 (≈ 757 µM)	125 (≈ 378 µM)	12	125 (≈ 378 µM)	125 (≈ 378 µM)	zone of inhibition at 1000 µg/disc (Botrytis cinerea [21]): 10 mm; zone of inhibition at 1000 µg/disc (Staphylococcus aureus [22]): 10 mm
Cc1ccc2c(c1)C1(C(=O)N2C)C2=C(CN1C)C(=O)c1ccccc1C2=O (configuration not stated)	16	8	500 (≈ 1400 µM)	250 (≈ 698 µM)	17	22	10	62.5 (≈ 174 µM)	125 (≈ 349 µM)	13	500 (≈ 1400 µM)	15	250 (≈ 698 µM)	15.6 (≈ 43.6 µM)	12	125 (≈ 349 µM)	250 (≈ 698 µM)	22	15.6 (≈ 43.6 µM)	125 (≈ 349 µM)	zone of inhibition at 1000 µg/disc (Botrytis cinerea [21]): 11 mm; zone of inhibition at 1000 µg/disc (Staphylococcus aureus [22]): 14 mm
C#CCN1C(=O)C2(C3=C(CN2C)C(=O)c2ccccc2C3=O)c2ccccc21 (configuration not stated)	9	10	250 (≈ 679 µM)	250 (≈ 679 µM)	11	13	10	250 (≈ 679 µM)	500 (≈ 1360 µM)	11	250 (≈ 679 µM)	12	250 (≈ 679 µM)	125 (≈ 339 µM)	10	125 (≈ 339 µM)	250 (≈ 679 µM)	15	62.5 (≈ 170 µM)	125 (≈ 339 µM)	zone of inhibition at 1000 µg/disc (Botrytis cinerea [21]): 10 mm; zone of inhibition at 1000 µg/disc (Staphylococcus aureus [22]): 10 mm
CN1C(=O)C2(C3=C(CN2C)C(=O)c2ccccc2C3=O)c2ccccc21 (configuration not stated)	10	11	250 (≈ 726 µM)	31.2 (≈ 90.7 µM)	10	13	11	125 (≈ 363 µM)	125 (≈ 363 µM)	18	125 (≈ 363 µM)	12	250 (≈ 726 µM)	62.5 (≈ 181 µM)	9	250 (≈ 726 µM)	250 (≈ 726 µM)	14	125 (≈ 363 µM)	125 (≈ 363 µM)	zone of inhibition at 1000 µg/disc (Botrytis cinerea [21]): 8 mm; zone of inhibition at 1000 µg/disc (Staphylococcus aureus [22]): 10 mm
